# Test results taken from article PMC4664024 (Blood Coagulation & Fibrinolysis, 2015).
# Read-outs that look alike come from different tables or passages of the source.
# Assays:
# [1] = tested on: activated partial thromboplastin clotting time (aPTT); assay: Activated partial thromboplastin time; type: in vivo, human; details: at peak concentration and at steady state (T2–T3)
# How it was run: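 Blood drawn the day before surgery (T0), then 2 h ± 10 min post-dose on day 4 ± 1 (T2) and day 7 ± 1 (T3). aPTT (s) run on an automated coagulation analyser. Reported as median and 25th–75th percentiles; Wilcoxon signed-rank test for repeated measures.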
# [2] = type: in vivo, human
# [3] = healthy Japanese individuals, cited from earlier work
# exogenous bovine Xa = exogenous bovine Xa (Bos taurus, UniProt P00743); assay: Plasma concentration by functional anti-Xa test in orthopaedic patients; type: in vivo; details: for range of concentrations observed with the anti-Xa functional tests: T0, before starting the treatment
# Sequence of exogenous bovine Xa (P00743 234-492 limits assumed): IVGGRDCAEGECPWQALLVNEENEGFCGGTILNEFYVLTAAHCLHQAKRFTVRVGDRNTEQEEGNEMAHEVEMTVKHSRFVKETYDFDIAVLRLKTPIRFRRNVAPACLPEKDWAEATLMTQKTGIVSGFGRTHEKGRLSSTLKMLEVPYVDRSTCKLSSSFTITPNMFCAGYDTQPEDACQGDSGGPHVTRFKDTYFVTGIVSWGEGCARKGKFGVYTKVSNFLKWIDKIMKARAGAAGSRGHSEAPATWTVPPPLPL
# Sequence of exogenous bovine Xa (P00743 41-180 limits assumed): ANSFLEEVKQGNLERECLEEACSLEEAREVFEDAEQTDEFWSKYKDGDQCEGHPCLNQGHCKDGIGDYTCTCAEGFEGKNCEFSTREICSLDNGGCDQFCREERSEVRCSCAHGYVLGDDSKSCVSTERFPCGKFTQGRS
Compound,mean increase in aPTT [1],"Cmax ([2]; human, plasma, oral, 2.5 mg)",minimum period before reaching the steady state ([3]; 2.5 mg twice daily),Cmax ([3]; after 7 days of 2.5-mg twice-daily treatment),Cmax ([3]; after a first intake of 2.5 mg),"plasma concentration by anti-Xa functional assay, arithmetic mean and SD (exogenous bovine Xa; T0 (D−1), before starting the treatment)",range of concentrations observed with the anti-Xa functional tests (exogenous bovine Xa),"interindividual variation in the Cmax (coefficient of variation) ([2]; T1, first intake the day after surgery)"
COc1ccc(-n2nc(C(N)=O)c3c2C(=O)N(c2ccc(N4CCCCC4=O)cc2)CC3)cc1 [Apixaban],6 s,75 ± 37 ng/mL,≥ 3 treatment days,84 ng/mL,51 ± 25 ng/mL,6 ± 7.5 ng/mL,0 to 24 ng/mL,–
O=C(NC[C@H]1CN(c2ccc(N3CCOCC3=O)cc2)C(=O)O1)c1ccc(Cl)s1 [Rivaroxaban],15 s,–,–,–,–,–,0 to 25 ng/mL,around 100%
